Measured values from ChEMBL document CHEMBL3045866, “A novel family of insect-selective peptide neurotoxins targeting insect large-conductance calcium-activated K+ channels isolated from the venom of the theraphosid spider Eucratoscelus constrictus” (Mol Pharmacol, 2011).
Calls of active or inactive are those of the source. The calls are words filed in the database; no cut-off is given here. Bridge positions count the residues as written; N and C are the ends. Peptide text beside a SMILES is read from it.

Key:
[1] = target: Voltage-gated sodium channel Nav1 alpha subunit (Periplaneta americana) (UniProt D0E0C1); conditions: 300 nM
[2] = target: Voltage-dependent calcium channel alpha-1 subunit (Blattella germanica) (UniProt O18323); assay: (§1) Inhibition of voltage-gated calcium channel Cav-mediated fast-transient current in Periplaneta americana (American cockroach) DUM neurons assessed as effect on voltage-dependent activation at 25 nM measured at holding potential -80 mV in 10 mV increments depolarized to +40 mV after 10 min by whole cell patch clamp assay in presence of CdCl2
In short: (§2)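 BK(Ca) current in DUM neurons with 5 mM 4-AP in the bath. Toxin perfused for 10 min or to equilibrium; then 1 mM CdCl2 plus 30 nM ChTx added, and the residual current subtracted. 100-ms steps from Vh -80 mV to +30 mV, or to +40 mV in 10-mV increments for I–V. Peak (fast-transient) and 100-ms (late) amplitudes measured. IC50 from logistic fit; n = 3–6.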

[3] = target: Voltage-gated sodium channel Nav1 alpha subunit (Periplaneta americana) (UniProt D0E0C1); assay: Inhibition of Nav channel in Periplaneta americana (American cockroach) DUM neurons assessed as effect on voltage-dependent activation at 330 nM measured at holding potential -90 mV depolarised to +70 mV with 10 mV increments for 10 min by whole cell patch clamp assay
In short: (§3)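 Whole-cell voltage clamp of TTX-sensitive Na+ current in DUM neurons isolated from adult cockroaches and kept no longer than 24 h at 30°C. Bath (mM): NaCl 80, CsCl 5, CaCl2 1.8, TEA-Cl 50, 4-AP 5, HEPES 10, NiCl2 0.1, CdCl2 1, pH 7.4. Vh -90 mV; test pulse to -10 mV, or steps to +70 mV in 10-mV increments at 0.1 Hz. P-P/4 leak subtraction; 20–23°C.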

Mus musculus [4] = assay: Neurotoxicity against Mus musculus C57BL/6 (mouse) assessed as effect on posture at 500 pmol, icv; assay type: toxicity, organism-based; conditions: in vivo, icv_or_intrathecal
In short: (§4)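 Female C57BL/6 mice (~20 g) lightly anesthetized with diethylether. 5 µl of sample in BSA solution injected into the left cerebral ventricle. Posture, behavior and neurotoxic signs observed; n = 2.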

[5] = target: Voltage-dependent calcium channel alpha-1 subunit (Blattella germanica) (UniProt O18323); assay: as §1, with “late-sustained” for “fast-transient”
Mus musculus [6] = assay: Neurotoxicity against Mus musculus C57BL/6 (mouse) assessed as effect on behaviour at 500 pmol, icv; assay type: toxicity, organism-based; conditions: in vivo, icv_or_intrathecal
In short: as §4

[7] = target: Voltage-dependent calcium channel alpha-1 subunit (Blattella germanica) (UniProt O18323); assay: Inhibition of high voltage activated Cav channel in Periplaneta americana (American cockroach) DUM neurons assessed as effect on voltage-dependent activation at 330 nM measured at holding potential -90 mV depolarized to +70 mV with 10 mV increments after 10 min by whole cell patch clamp assay
In short: (§5)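 Ba2+ currents through M-LVA and HVA Cav channels recorded by whole-cell clamp in cockroach DUM neurons at 20–23°C. Toxin applied for 10 min via a perfusion needle. Peak IBa measured relative to control. For activation, steps from Vh -90 mV to +70 mV in 10-mV increments at 0.1 Hz. P-P/4 leak subtraction; n = 3.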

[8] = Inhibition of transient A type potassium channel IK(A) in Periplaneta americana (American cockroach) DUM neurons at 330 nM measured at holding potential -90 mV depolarized to +30 mV after 10 min by whole cell patch clamp assay in presence of CdCl2 and ChTx
[9] = Inhibition of delayed rectifier potassium channel IK(DR) in Periplaneta americana (American cockroach) DUM neurons at 330 nM measured at holding potential -90 mV depolarized to +30 mV after 10 min by whole cell voltage clamp assay in presence of CdCl2 and ChTx relative to control
[10] = target: Voltage-dependent calcium channel alpha-1 subunit (Blattella germanica) (UniProt O18323); assay: Inhibition of mid-low voltage activated Cav channel in Periplaneta americana (American cockroach) DUM neurons assessed as effect on voltage-dependent activation at 330 nM measured at holding potential -90 mV depolarized to +70 mV with 10 mV increments after 10 min by whole cell patch clamp assay
In short: as §5

[11] = Inhibition of transient A type potassium channel IK(A) in Periplaneta americana (American cockroach) DUM neurons assessed as effect on voltage-dependent activation at 330 nM measured at holding potential -90 mV depolarized to +40 mV with 100 ms increments after 10 min by whole cell patch clamp …
[12] = Reversible inhibition of Potassium channel Kv in Periplaneta americana (American cockroach) DUM neurons at 330 nM measured at holding potential -90 mV depolarized to +30 mV after 10 min by whole cell patch clamp assay relative to control
[13] = target: Voltage-gated sodium channel Nav1 alpha subunit (Periplaneta americana) (UniProt D0E0C1); assay: Inhibition of Nav channel in Periplaneta americana (American cockroach) DUM neurons assessed as remaining activity at 330 nM measured at holding potential -90 mV depolarized to -10 mV after 10 min by whole cell patch clamp assay relative to control
In short: as §3

[14] = target: Voltage-dependent calcium channel alpha-1 subunit (Blattella germanica) (UniProt O18323); assay: Inhibition of voltage-gated calcium channel Cav-mediated late-sustained current in Periplaneta americana (American cockroach) DUM neurons assessed as measured at holding potential -80 mV depolarized to +40 mV after 10 min by whole cell patch clamp assay in presence of CdCl2
In short: as §2

[15] = target: Voltage-dependent calcium channel alpha-1 subunit (Blattella germanica) (UniProt O18323); assay: Inhibition of mid-low voltage activated Cav channel in Periplaneta americana (American cockroach) DUM neurons assessed as reduction in barium current at 330 nM measured at holding potential -90 mV depolarized to -20 mV after 10 min by whole cell patch clamp assay relative to control
In short: as §5

Gryllus bimaculatus [16] = assay: Neurotoxicity against third-instar nymph stage of Gryllus bimaculatus (cricket) assessed as paralysis at 1.1 nmol/g measured within 5 min; assay type: functional, organism-based
[17] = Inhibition of delayed rectifier potassium channel IK(DR) in Periplaneta americana (American cockroach) DUM neurons assessed as effect on voltage-dependent activation at 330 nM measured at holding potential -90 mV depolarized to +40 mV with 100 ms increments after 10 min by whole cell voltage clamp …
[18] = target: Voltage-dependent calcium channel alpha-1 subunit (Blattella germanica) (UniProt O18323); assay: Inhibition of high voltage activated Cav channel in Periplaneta americana (American cockroach) DUM neurons assessed as reduction in barium current at 330 nM measured at holding potential -90 mV depolarized to +30 mV after 10 min by whole cell patch clamp assay relative to control
In short: as §5

Gryllus bimaculatus [19] = assay: Neurotoxicity against third-instar nymph stage of Gryllus bimaculatus (cricket) assessed as mortality at 1.1 nmol/g measured at 15 min; assay type: functional, organism-based
[20] = target: Voltage-dependent calcium channel alpha-1 subunit (Blattella germanica) (UniProt O18323); assay: Inhibition of voltage-gated calcium channel Cav-mediated fast-transient current in Periplaneta americana (American cockroach) DUM neurons assessed as measured at holding potential -80 mV depolarized to +40 mV after 10 min by whole cell patch clamp assay in presence of CdCl2
In short: as §2

Sequence of Voltage-gated sodium channel Nav1 alpha subunit (Periplaneta americana) (D0E0C1 as listed by the source): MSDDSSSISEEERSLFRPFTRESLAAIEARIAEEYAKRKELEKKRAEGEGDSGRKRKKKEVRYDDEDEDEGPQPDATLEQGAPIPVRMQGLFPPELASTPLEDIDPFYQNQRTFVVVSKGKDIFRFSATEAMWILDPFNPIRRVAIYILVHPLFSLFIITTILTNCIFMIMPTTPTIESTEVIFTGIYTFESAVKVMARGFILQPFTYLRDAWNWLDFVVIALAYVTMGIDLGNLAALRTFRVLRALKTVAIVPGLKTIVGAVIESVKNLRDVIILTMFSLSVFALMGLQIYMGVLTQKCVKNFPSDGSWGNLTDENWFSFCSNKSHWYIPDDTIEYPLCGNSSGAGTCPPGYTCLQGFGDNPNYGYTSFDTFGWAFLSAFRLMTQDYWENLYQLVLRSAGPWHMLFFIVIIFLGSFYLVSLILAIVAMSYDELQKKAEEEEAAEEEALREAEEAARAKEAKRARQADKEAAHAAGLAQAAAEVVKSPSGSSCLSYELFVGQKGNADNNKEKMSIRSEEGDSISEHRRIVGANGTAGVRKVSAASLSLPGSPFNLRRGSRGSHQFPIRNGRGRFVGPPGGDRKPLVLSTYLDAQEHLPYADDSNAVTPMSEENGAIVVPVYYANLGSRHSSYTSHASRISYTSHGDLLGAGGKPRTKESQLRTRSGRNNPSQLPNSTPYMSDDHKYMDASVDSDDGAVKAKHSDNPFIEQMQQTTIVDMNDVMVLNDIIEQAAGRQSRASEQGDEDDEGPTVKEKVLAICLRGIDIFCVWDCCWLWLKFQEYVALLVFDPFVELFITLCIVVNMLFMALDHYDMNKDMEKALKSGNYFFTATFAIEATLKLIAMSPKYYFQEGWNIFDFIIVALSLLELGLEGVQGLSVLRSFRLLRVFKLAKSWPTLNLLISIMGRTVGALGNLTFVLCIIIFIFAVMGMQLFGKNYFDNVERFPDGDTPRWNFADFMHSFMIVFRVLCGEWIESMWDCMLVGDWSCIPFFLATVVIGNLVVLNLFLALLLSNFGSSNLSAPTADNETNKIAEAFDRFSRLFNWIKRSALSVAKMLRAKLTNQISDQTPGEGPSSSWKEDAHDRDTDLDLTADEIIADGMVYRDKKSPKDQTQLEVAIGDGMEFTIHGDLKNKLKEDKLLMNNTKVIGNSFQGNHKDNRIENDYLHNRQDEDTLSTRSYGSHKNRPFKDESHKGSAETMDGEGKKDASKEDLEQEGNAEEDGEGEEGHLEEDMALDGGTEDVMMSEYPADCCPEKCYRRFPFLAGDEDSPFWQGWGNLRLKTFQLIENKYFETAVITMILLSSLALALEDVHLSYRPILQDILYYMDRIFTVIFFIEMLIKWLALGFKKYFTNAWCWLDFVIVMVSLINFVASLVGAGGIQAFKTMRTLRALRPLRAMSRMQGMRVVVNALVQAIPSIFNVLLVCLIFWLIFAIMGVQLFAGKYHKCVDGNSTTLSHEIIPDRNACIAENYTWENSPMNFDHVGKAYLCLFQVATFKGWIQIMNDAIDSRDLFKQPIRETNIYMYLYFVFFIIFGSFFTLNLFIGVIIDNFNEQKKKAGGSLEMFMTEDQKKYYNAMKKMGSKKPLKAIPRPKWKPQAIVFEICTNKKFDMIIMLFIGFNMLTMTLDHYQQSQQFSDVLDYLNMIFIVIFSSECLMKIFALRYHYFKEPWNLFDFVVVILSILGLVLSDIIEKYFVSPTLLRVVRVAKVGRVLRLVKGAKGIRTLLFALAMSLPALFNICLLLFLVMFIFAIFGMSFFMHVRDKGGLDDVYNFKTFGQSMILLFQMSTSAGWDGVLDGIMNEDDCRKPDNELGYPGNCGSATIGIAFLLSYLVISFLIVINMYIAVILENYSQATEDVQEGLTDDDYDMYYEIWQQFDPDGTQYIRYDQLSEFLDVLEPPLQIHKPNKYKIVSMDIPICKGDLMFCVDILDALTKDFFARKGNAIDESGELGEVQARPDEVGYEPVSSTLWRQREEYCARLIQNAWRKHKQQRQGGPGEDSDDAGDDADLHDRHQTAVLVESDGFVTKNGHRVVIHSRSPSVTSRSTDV
Sequence of Voltage-dependent calcium channel alpha-1 subunit (Blattella germanica) (O18323 as listed by the source): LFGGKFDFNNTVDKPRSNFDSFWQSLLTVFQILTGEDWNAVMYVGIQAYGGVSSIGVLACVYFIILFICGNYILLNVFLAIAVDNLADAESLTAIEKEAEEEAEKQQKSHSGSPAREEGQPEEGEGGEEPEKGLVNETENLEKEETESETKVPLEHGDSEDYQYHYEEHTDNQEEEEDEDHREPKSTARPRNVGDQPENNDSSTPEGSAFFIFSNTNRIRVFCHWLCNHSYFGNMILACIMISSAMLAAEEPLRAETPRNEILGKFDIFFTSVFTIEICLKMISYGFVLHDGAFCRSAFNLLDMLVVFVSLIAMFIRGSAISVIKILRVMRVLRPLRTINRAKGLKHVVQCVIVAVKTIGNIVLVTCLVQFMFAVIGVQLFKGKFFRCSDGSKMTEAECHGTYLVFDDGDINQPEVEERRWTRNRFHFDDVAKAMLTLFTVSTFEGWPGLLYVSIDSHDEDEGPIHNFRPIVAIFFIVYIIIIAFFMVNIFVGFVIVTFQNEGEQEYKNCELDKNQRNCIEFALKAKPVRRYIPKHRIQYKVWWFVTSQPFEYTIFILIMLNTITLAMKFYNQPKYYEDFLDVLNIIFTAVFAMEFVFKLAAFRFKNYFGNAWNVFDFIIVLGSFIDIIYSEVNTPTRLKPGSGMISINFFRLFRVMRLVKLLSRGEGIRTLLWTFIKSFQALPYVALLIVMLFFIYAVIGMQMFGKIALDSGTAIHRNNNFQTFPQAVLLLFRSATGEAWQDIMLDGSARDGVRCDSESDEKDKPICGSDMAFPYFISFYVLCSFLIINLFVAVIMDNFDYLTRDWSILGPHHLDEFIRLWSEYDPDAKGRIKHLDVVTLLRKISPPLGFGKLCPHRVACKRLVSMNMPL

Row | SMILES | inhibition [1] | inhibition [2] | inhibition [3] | Activity (Mus musculus [4]) | inhibition [5] | Activity (Mus musculus [6]) | inhibition [7] | inhibition [8] | inhibition [9] | inhibition [10] | inhibition [11] | inhibition [12] | Activity [13] [%] | inhibition [14] | inhibition [15] [%] | Activity (Gryllus bimaculatus [16]) | inhibition [17] | inhibition [18] [%] | Activity (Gryllus bimaculatus [19]) | inhibition [20]
1 | NC1=N[C@H](O)[C@H]2[C@H]3O[C@]4(O)O[C@@H]([C@@H](O)[C@@]2(N1)[C@@H]4O)[C@]3(O)CO | Active |  |  |  |  |  |  |  |  |  |  |  |  |  |  |  |  |  |  | 
2 | CSCC[C@@H]1NC(=O)[C@H](CC(=O)O)NC(=O)[C@H](CCC(=O)O)NC(=O)[C@@H]2CSSC[C@H](NC(=O)[C@@H](N)Cc3ccc(O)cc3)C(=O)N[C@@H](CCC(N)=O)C(=O)N[C@@H](CCCCN)C(=O)N[C@@H](Cc3ccccc3)C(=O)N[C@@H](CC(C)C)C(=O)N[C@@H](Cc3c[nH]c4ccccc34)C(=O)N[C@@H]([C@@H](C)O)C(=O)N[C@H]3CSSC[C@H](NC(=O)[C@H](C(C)C)NC1=O)C(=O)N[C@@H](CCC(=O)O)C(=O)N[C@@H](CC(C)C)C(=O)N[C@@H](Cc1c[nH]c4ccccc14)C(=O)N[C@H](C(=O)N[C@@H](CCCCN)C(=O)N[C@@H](Cc1ccc(O)cc1)C(=O)N[C@@H](CCCCN)C(=O)N[C@@H](CCC(=O)O)C(=O)O)CSSC[C@H](NC(=O)[C@H](CCCCN)NC(=O)[C@H](CCCNC(=N)N)NC(=O)[C@H](CCC(=O)O)NC(=O)[C@H]([C@@H](C)O)NC(=O)[C@H](CC(=O)O)NC3=O)C(=O)N2 (H-YCQKFLWTCDTERKCCEDMVCELWCKYKE-OH; disulfide 2-16, 9-21, 15-25) |  | inactive | inactive | Non-toxic | inactive | Non-toxic | inactive | inactive | inactive | inactive | inactive | Active | 92 | Dose-dependent effect | 10 | Active | inactive | 7 | Active | Dose-dependent effect
